# CAL PDZ FP-1: untagged CAL PDZ binding inhibitors, primary screen, biochemical, fluorescence polarization, HTS. hit rate 0.92% among 300,000. purified CAL PDZ, TMR-peptide fluorescence polarization, 1 h. Golgi-associated PDZ and coiled-coil motif-containing protein (Homo sapiens), Q9HD26. AID 602252, 2012. inhibition, % at 24.9 µM;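 active = mean inhibition of at least 30% with at least half of replicates also reaching 30%; inconclusive = no clear call, values can overlap the other calls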
# PglD inh: C. jejuni PglD acetyltransferase inhibitors, primary screen, biochemical, DTNB colorimetric, single point | UDP-N-acetylbacillosamine N-acetyltransferase PglD (Campylobacter jejuni) | inhibition, % at 12.5 µM | hit rate 0.098% among 360,000 | purified PglD enzyme, DTNB colorimetric CoA detection; in the data active = inhibition above about 16%, passing the limit was not always enough; inconclusive = no clear call, values can overlap the other calls
# Cneo AK release: Cryptococcus neoformans cell lysis inducers, primary screen, AK release luminescence, single concentration; C. neoformans lysis, adenylate kinase release luminescence, 4 h; normalised: neutral wells 0, clomiphene wells 100; lysis activity, % at 15 µM; hit rate 0.2% among 360,000; AID 651654, 2012;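 active = mean lysis activity across replicates of at least 80%, whatever share of replicates individually reach that level; inactive = mean lysis activity below 80%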
#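 Assay system: C. neoformans cells. Amount: yeast cell density of 5 × 10^6 cells/mL. Technique: AK luminescence. Buffer or medium: YPD. Times: static 4 h at 37 °C with compound, 1 h detection. Dosing: single-point compound dose. Read-out: lysis from increased AK signal.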
# miR122 inh: miR-122 Renilla sensor signal increase in Huh7, primary screen, miR-122 inhibitor project, cell-based, single point, plate reader; hit rate 0.3% among 340,000; activation (reporter increase), % at 12.5 µM; Huh7 miR-122 Renilla luciferase sensor, 48 h; neutral wells = 0, positive control = 100;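 active = mean replicate activation score at least 90 and every replicate individually at or above 90; inconclusive = only one of the two criteria met; inactive = neither criterion met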;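 note: higher luciferase means less miR-122 activity so hits act as miR-122 inhibitors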
# CAL PDZ FP-2: CAL PDZ peptide-binding inhibitors, primary screen, biochemical, fluorescence polarization, Cer-tagged CAL PDZ, HTS; Golgi-associated PDZ and coiled-coil motif-containing protein (Homo sapiens), Q9HD26; purified CAL PDZ, TMR-peptide fluorescence polarization, 1 h; inhibition, % at 20 µM; hit rate 0.02% among 330,000;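 active = highest replicate inhibition of at least 40%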
#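 Material – purified CerCALP PDZ construct · Detection – FP readout, S and P plane fluorescence · Measure – percent inhibition from loss of millipolarization · Controls – unlabelled peptide for full inhibition, DMSO wells as neutral · Probe or stimulus – TMR-labelled reporter peptide T*-PRC34 bound in PDZ groove · Times – 1 h at RT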
# A number is an active result; 0 = inactive; ? = inconclusive; - = not tested or not shown; [ ] = remark or other dose. Only some compounds are listed: those with a hit (about 1.1% of all), similar ones and a draw of the others.
SMILES,CAL PDZ FP-1,PglD inh,Cneo AK release,miR122 inh,CAL PDZ FP-2
COc1ccccc1-c1cnc2c(c1)C(=O)N([C@@H](C)CO)C[C@@H](C)[C@H](CN(C)Cc1ccc(F)cc1)O2,-,0,0,0,-
COc1ccc(CN(C)C[C@H]2Oc3ccc(NS(=O)(=O)c4cn(C)cn4)cc3CC(=O)N([C@@H](C)CO)C[C@@H]2C)cc1,-,0,0,0,-
COc1ccc(Cl)cc1S(=O)(=O)NCc1cccnc1,0,0,0,120.0,0
COc1cccc(/C=N/NC(=O)c2c(C)nc3ccc(Cl)cn23)c1O,62,0,0,-,0
Cc1ccc(/C(N)=N/OC(=O)N2c3ccccc3Sc3ccccc32)cc1,81,0,0,0,0
CCOc1ccccc1C(=O)NCC(=O)OCc1csc(CC(=O)Nc2ccc(C)cc2)n1,65,0,0,-,0
Cn1c(=O)cc(OCCCC(=O)NCc2ccccn2)c2ccccc21,0,0,-,0,0
COc1ccc(/C=C(\C#N)C(=O)NCC(c2ccc(F)cc2)N2CCOCC2)cc1 (stereo unspecified),77.5,0,0,0,0
O=C(CSc1nnc(CNC(=O)c2ccccc2F)o1)NC1CCCC1,37,0,0,0,0
Cc1cccc(C(=O)Nc2sc(-c3ccccc3)cc2C(=O)O)c1,42.9,0,0,0,0
c1ccc(-c2noc(C3CCCCC3)n2)nc1,0,0,0,0,0
CN(C(=O)CSc1cn(CC(=O)N2CCOCC2)c2ccccc12)c1ccccc1,34.7,0,0,0,0
CCOc1ccccc1NC(=O)C1COc2ccccc2O1 (stereo unspecified),0,0,0,0,0
C[C@@H]1CN([C@H](C)CO)S(=O)(=O)c2ccc(C#CC3CC3)cc2O[C@H]1CN(C)CC1CCOCC1,-,0,85,0,-
C/C=C/c1ccc([C@@H]2[C@H](CO)N(C(C)=O)[C@H]2CNC(=O)c2ccncc2)cc1,-,0,0,0,-
CC(=O)c1cccc(OCC(=O)Nc2ccccc2N2CCOCC2)c1,0,0,0,93,0
Cc1noc(C)c1S(=O)(=O)Nc1ccc2c(c1)C(=O)N([C@@H](C)CO)C[C@@H](C)[C@H](CN(C)Cc1ccc3c(c1)OCO3)OCCCC[C@H](C)O2,-,0,101,0,-
CCC(CC)c1nnc(NC(=O)CCS(=O)(=O)Cc2ccccc2)s1,41,0,0,0,0
C[C@H]1CN([C@@H](C)CO)C(=O)c2cccc(NC(=O)C3CCOCC3)c2O[C@@H]1CN(C)Cc1ccc(C(F)(F)F)cc1,-,0,0,105[16.7 µM],-
CCC(=O)Nc1ccc2c(c1)C(=O)N(C)C[C@@H](OC)[C@@H](C)CN(C(=O)c1ccccc1F)[C@@H](C)CO2,-,0,0,0,-
N#Cc1ccccc1COC(=O)c1cccc(S(=O)(=O)N2CCCC2)c1,0,0,0,0,0
COc1ccc(NC(=O)Nc2ccc3c(c2)C(=O)N([C@H](C)CO)C[C@H](C)[C@@H](CN(C)S(=O)(=O)c2ccc(Cl)cc2)OCCCC[C@H](C)O3)cc1,-,0,0,0,-
COCCn1cnc2c(c1=O)c1nc3ccccc3nc1n2/N=C/c1cccc(OC)c1,34,-,-,-,0
O=C(CCCn1c(=O)[nH]c2ccsc2c1=O)NC1CCCCC1,0,0,0,-,0
CC(C)c1cn(CC[C@@H]2CC[C@@H](NS(=O)(=O)c3ccccc3)[C@@H](CO)O2)nn1,-,0,0,-,-
SMILES,CAL PDZ FP-1,PglD inh,Cneo AK release,miR122 inh,CAL PDZ FP-2
COc1ccc(C(=O)Nc2cc(OC)c(Cl)cc2OC)cc1,37,-,-,-,0
O=C(NC(=S)NCc1ccc2c(c1)OCO2)c1ccccc1,-,0,0,111,0
COc1ccc(C(=O)Nc2ccc(S(=O)(=O)Nc3nccc(C)n3)cc2)cc1OC,50.3,0,0,0,0
Cc1ccccc1S(=O)(=O)N1CC[C@@H]2[C@@H](CO)N(C)c3ccc(-c4ccccc4)cc3[C@@H]21,-,0,0,102[16.7 µM],-
COc1ccc(-c2nn(-c3ccccc3)cc2C(=O)NC(=S)N2CCOCC2)cc1OC,0,0,0,0,0
COc1cccc(S(=O)(=O)Nc2ccc3c(c2)[C@H]2C[C@H](CC(=O)NCc4ccccc4F)O[C@@H](CO)[C@H]2O3)c1,-,0,95,0,-
C[C@@H]1CCCCO[C@H](CN(C)C(=O)Nc2ccc3c(c2)OCO3)[C@@H](C)CN([C@@H](C)CO)C(=O)c2cc(NC(=O)CCCN(C)C)ccc2O1,-,0,0,0,-
COc1ccc(S(=O)(=O)N[C@H]2C=C[C@H](CC(=O)N3CCC(Cc4ccccc4)CC3)O[C@@H]2CO)cc1,-,0,89,-,-
CC(=O)NC(Cc1cccc(F)c1)C(=O)NC1CCN(c2nnnn2-c2ccccc2)CC1 (stereo unspecified),0,-,-,-,0
CCC(=O)N1C[C@H](C)[C@H](OC)CN(C)C(=O)c2ccc(NC(=O)C3CCOCC3)cc2OC[C@H]1C,-,0,0,0,-
O=C(COC(=O)c1ccc(OC(F)F)cc1)NC(=O)NC1CCCC1,0,0,0,0,0
O=C(COC(=O)c1cccc(F)c1)Nc1cccc(S(=O)(=O)N2CCOCC2)c1,-,0,0,0,-
COc1ccc(N(CC(=O)NCCc2ccc(OC)c(OC)c2)S(=O)(=O)c2c(C)noc2C)cc1,73,0,0,0,0
O=C(Cn1ccc([N+](=O)[O-])n1)NCc1nc2ccccc2[nH]1,44,-,-,-,0
COc1ccc(NC(=S)NCCN2CCOCC2)cc1,0,-,-,0,0
Cc1ccc(S(=O)(=O)N2CCN(C(=O)CN3C(=O)NC(C)(c4ccc5ccccc5c4)C3=O)CC2)cc1 (stereo unspecified),73,0,0,0,0
C[C@H](CO)N1C[C@H](C)[C@H](CN(C)Cc2ccccc2)OCCCC[C@H](C)Oc2ccc(NS(=O)(=O)c3cccs3)cc2C1=O,-,0,91,0,-
OCCC1CN(Cc2ccc3c(c2)CCO3)CCN1Cc1ccc(F)cc1 (stereo unspecified),0,-,-,-,0
C[C@@H]1CN([C@@H](C)CO)C(=O)c2cccc(NC(=O)C3CCOCC3)c2O[C@@H]1CN(C)Cc1ccc(C(F)(F)F)cc1,-,0,0,0,-
O=C(N/N=C/c1cc([N+](=O)[O-])ccc1O)C1CC1,79,0,0,0,0
CCN(c1ccccc1)S(=O)(=O)c1ccc(C(=O)N2CCN(c3ccccc3)CC2)cc1,85,0,0,0,0
COc1ccc(NS(=O)(=O)c2cc(NC(=O)C3CC3)ccc2N2CCOCC2)cc1,0,0,0,0,0

# Source: PubChem BioAssay
